The source made the active and inactive calls. The rule behind the calls is not given here. Peptide text beside a SMILES is read from it. * marks the point of attachment. NH(4-amidinobenzyl) = N=C(N)c1ccc(CN*)cc1
Columns and labels:
Furin = Furin (Homo sapiens, UniProt P09958); test: Inhibition of recombinant human furin expressed in drosophila S2 cells using pyrGlu-Arg-Thr-Lys-Arg-7-amido-4-methylcoumarin as substrate after 60 mins by spectrofluorometry method; format: cell-based
Method in brief: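 Human recombinant purified furin at 2 units/100 µL (0.54 nM), in 100 mM HEPES pH 7.5, 1 mM CaCl2, 1 mM β-mercaptoethanol, 1.8 mg/mL BSA. His-containing peptides run instead in 20 mM BisTris pH 6.5 with the same additives. Substrate 100 µM, KM 5.04 µM. Inhibitor 1 nM to 10 µM; 60 min at 37°C. Fluorescence ex 370 / em 460 nm. Ki by Morrison equation; triplicate experiments, mean ± SD.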

Homo sapiens = species: Homo sapiens; test: Selectivity index, ratio of Ki for recombinant human furin expressed in drosophila S2 cells to Ki for recombinant human PACE4 expressed in drosophila S2 cells; format: cell-based
Method in brief: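 Ratio Ki(furin)/Ki(PACE4). […] PACE4 buffer was BisTris pH 6.5; furin buffer was HEPES pH 7.5, or BisTris pH 6.5 for His peptides. Ki fitted by Morrison equation from three independent experiments.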

DU-145 = test: Antiproliferative activity against human DU145 cells assessed as reduction in metabolic activity at 25 to 100 uM after 72 hrs by MTT assay; format: functional, cell-based
Method in brief: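 First-pass MTT screen of each library peptide on DU145 cells (RPMI 1640, 5% FBS, 1500 cells/well, poly-L-lysine plates). Peptides added 24 h after seeding at 25, 50 and 100 µM in fresh serum medium for 72 h. MTT 1 mg/mL for 4 h; 2-propanol HCl solubilisation. Activity normalised to water vehicle. Mean ± SEM of at least two independent experiments.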

[1] = target: T1, Proprotein convertase subtilisin/kexin type 6 (Homo sapiens, UniProt P29122); test: Inhibition of recombinant human PACE4 expressed in drosophila S2 cells using pyrGlu-Arg-Thr-Lys-Arg-7-amido-4-methylcoumarin as substrate after 60 mins by spectrofluorometry method; format: cell-based
T1 sequence (P29122 whole entry): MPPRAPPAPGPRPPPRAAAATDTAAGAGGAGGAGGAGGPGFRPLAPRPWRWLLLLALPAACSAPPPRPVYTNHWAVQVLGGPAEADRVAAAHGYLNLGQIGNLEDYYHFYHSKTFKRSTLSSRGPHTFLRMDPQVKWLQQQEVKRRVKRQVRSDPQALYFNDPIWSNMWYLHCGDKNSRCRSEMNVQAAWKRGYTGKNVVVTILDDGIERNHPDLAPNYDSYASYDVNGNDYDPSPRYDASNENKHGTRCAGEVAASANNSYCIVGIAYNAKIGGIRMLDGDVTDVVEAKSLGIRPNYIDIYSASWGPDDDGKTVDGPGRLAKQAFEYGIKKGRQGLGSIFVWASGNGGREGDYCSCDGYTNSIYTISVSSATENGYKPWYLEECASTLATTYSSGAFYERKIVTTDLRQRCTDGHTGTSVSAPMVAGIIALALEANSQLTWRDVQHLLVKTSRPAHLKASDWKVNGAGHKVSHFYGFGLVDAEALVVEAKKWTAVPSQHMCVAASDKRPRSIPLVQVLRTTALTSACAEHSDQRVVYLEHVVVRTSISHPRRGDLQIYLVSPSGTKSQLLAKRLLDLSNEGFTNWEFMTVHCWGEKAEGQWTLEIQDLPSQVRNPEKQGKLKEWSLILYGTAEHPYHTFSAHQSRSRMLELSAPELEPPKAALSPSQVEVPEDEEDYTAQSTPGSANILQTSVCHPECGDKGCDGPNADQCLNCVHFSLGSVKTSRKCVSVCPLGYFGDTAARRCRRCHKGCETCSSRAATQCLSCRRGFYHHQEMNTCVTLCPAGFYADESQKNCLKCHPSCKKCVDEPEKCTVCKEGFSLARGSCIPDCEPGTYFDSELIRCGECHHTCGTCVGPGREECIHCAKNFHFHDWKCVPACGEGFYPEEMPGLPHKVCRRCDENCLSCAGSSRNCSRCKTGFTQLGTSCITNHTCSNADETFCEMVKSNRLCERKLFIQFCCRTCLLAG
Method in brief: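 Human recombinant purified PACE4 at 2 units/100 µL (20.18 nM), in 20 mM BisTris pH 6.5, 1 mM CaCl2, 1.8 mg/mL BSA. Substrate 100 µM, KM 4.035 µM. Inhibitor 1 nM to 10 µM; 60 min at 37°C. Fluorescence ex 370 / em 460 nm. Ki by Morrison tight-binding equation; three independent experiments, mean ± SD.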

Furin, sequence (P09958 whole entry): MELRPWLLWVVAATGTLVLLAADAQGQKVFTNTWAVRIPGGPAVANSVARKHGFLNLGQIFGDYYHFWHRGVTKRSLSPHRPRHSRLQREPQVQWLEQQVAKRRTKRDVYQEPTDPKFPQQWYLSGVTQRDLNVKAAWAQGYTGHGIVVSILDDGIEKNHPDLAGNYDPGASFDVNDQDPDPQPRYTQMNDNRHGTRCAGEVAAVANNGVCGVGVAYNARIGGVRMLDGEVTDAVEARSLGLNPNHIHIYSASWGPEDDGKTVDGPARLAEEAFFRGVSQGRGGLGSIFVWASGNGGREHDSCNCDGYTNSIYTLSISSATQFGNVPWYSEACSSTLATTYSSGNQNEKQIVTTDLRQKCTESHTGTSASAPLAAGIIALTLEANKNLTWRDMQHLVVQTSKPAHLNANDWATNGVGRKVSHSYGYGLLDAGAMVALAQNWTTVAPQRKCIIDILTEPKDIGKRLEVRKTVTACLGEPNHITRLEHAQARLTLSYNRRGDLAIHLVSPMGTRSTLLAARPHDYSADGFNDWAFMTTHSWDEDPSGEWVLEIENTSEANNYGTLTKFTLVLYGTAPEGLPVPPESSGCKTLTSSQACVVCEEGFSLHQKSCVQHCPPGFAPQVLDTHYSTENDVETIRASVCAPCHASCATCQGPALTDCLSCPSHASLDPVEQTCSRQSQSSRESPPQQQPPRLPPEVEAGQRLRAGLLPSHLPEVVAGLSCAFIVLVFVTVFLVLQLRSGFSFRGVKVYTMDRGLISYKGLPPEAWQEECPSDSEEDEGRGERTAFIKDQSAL

Structure (SMILES) | Ki (Furin) [nM] | Ki [1] [nM] | Ratio Ki (Homo sapiens) | Activity (DU-145)
CC(=O)N[C@@H](CC(C)C)C(=O)N[C@@H](CC(C)C)C(=O)N[C@@H](CC(C)C)C(=O)N[C@@H](C)C(=O)N[C@@H](CCCNC(=N)N)C(=O)N[C@H](C(=O)N[C@@H](CCCCN)C(=O)NCc1ccc(C(=N)N)cc1)C(C)C (Ac-LLLARVK-{NH(4-amidinobenzyl)}) | 5 | 4 | 1.3 | inactive
CC(=O)N[C@@H](CC(C)C)C(=O)N[C@@H](CCCCN)C(=O)N[C@@H](CC(C)C)C(=O)N[C@@H](CC(C)C)C(=O)N[C@@H](CCCNC(=N)N)C(=O)N[C@H](C(=O)N[C@@H](CCCCN)C(=O)NCc1ccc(C(=N)N)cc1)C(C)C (Ac-LKLLRVK-{NH(4-amidinobenzyl)}) | 0.6 | 0.5 | 1.2 | inactive
CC(=O)N[C@@H](Cc1cnc[nH]1)C(=O)N[C@@H](CC(C)C)C(=O)N[C@@H](CC(C)C)C(=O)N[C@@H](CC(C)C)C(=O)N[C@@H](CCCNC(=N)N)C(=O)N[C@H](C(=O)N[C@@H](CCCCN)C(=O)NCc1ccc(C(=N)N)cc1)C(C)C (Ac-HLLLRVK-{NH(4-amidinobenzyl)}) | 1.8 | 1.3 | 1.4 | inactive
CC(=O)N[C@@H](CC(C)C)C(=O)N[C@@H](CC(C)C)C(=O)N[C@@H](CC(C)C)C(=O)N[C@@H](Cc1cnc[nH]1)C(=O)N[C@@H](CCCNC(=N)N)C(=O)N[C@H](C(=O)N[C@@H](CCCCN)C(=O)NCc1ccc(C(=N)N)cc1)C(C)C (Ac-LLLHRVK-{NH(4-amidinobenzyl)}) | 0.9 | 0.4 | 2.3 | inactive
CC(=O)N[C@@H](CC(C)C)C(=O)N[C@H](C(=O)N[C@@H](CC(C)C)C(=O)N[C@@H](CC(C)C)C(=O)N[C@@H](CCCNC(=N)N)C(=O)N[C@H](C(=O)N[C@@H](CCCCN)C(=O)NCc1ccc(C(=N)N)cc1)C(C)C)C(C)C (Ac-LVLLRVK-{NH(4-amidinobenzyl)}) | 2 | 2 | 1 | inactive
CC(=O)N[C@@H](CCCNC(=N)N)C(=O)N[C@@H](CC(C)C)C(=O)N[C@@H](CC(C)C)C(=O)N[C@@H](CC(C)C)C(=O)N[C@@H](CCCNC(=N)N)C(=O)N[C@H](C(=O)N[C@@H](CCCCN)C(=O)NCc1ccc(C(=N)N)cc1)C(C)C (Ac-RLLLRVK-{NH(4-amidinobenzyl)}) | 1.1 | 0.6 | 1.8 | inactive
CC(=O)N[C@@H](CC(C)C)C(=O)N[C@@H](CC(C)C)C(=O)N[C@@H](CC(C)C)C(=O)N[C@H](C(=O)N[C@@H](CCCNC(=N)N)C(=O)N[C@H](C(=O)N[C@@H](CCCCN)C(=O)NCc1ccc(C(=N)N)cc1)C(C)C)[C@@H](C)O (Ac-LLLTRVK-{NH(4-amidinobenzyl)}) | 4.5 | 2.8 | 1.6 | inactive
CC(=O)N[C@@H](CC(C)C)C(=O)N[C@@H](CC(C)C)C(=O)N[C@@H](CCC(=O)O)C(=O)N[C@@H](CC(C)C)C(=O)N[C@@H](CCCNC(=N)N)C(=O)N[C@H](C(=O)N[C@@H](CCCCN)C(=O)NCc1ccc(C(=N)N)cc1)C(C)C (Ac-LLELRVK-{NH(4-amidinobenzyl)}) | 50 | 60 | 0.8 | inactive
CSCC[C@H](NC(=O)[C@H](CC(C)C)NC(C)=O)C(=O)N[C@@H](CC(C)C)C(=O)N[C@@H](CC(C)C)C(=O)N[C@@H](CCCNC(=N)N)C(=O)N[C@H](C(=O)N[C@@H](CCCCN)C(=O)NCc1ccc(C(=N)N)cc1)C(C)C (Ac-LMLLRVK-{NH(4-amidinobenzyl)}) | 3 | 5 | 0.6 | inactive
CC(=O)N[C@@H](CC(C)C)C(=O)N[C@@H](CC(C)C)C(=O)N[C@@H](Cc1cnc[nH]1)C(=O)N[C@@H](CC(C)C)C(=O)N[C@@H](CCCNC(=N)N)C(=O)N[C@H](C(=O)N[C@@H](CCCCN)C(=O)NCc1ccc(C(=N)N)cc1)C(C)C (Ac-LLHLRVK-{NH(4-amidinobenzyl)}) | 4.8 | 1.8 | 2.7 | inactive
CC(=O)N[C@@H](CC(C)C)C(=O)N[C@@H](CC(C)C)C(=O)N[C@H](C(=O)N[C@@H](CC(C)C)C(=O)N[C@@H](CCCNC(=N)N)C(=O)N[C@H](C(=O)N[C@@H](CCCCN)C(=O)NCc1ccc(C(=N)N)cc1)C(C)C)[C@@H](C)O (Ac-LLTLRVK-{NH(4-amidinobenzyl)}) | 18 | 39 | 0.5 | inactive

Now from value to molecule, other results behind:

Ki (Furin) [nM] | Ki [1] [nM] | Structure (SMILES) | Ratio Ki (Homo sapiens) | Activity (DU-145)
1 | 4 | CC(=O)N[C@@H](CC(C)C)C(=O)N[C@@H](CC(N)=O)C(=O)N[C@@H](CC(C)C)C(=O)N[C@@H](CC(C)C)C(=O)N[C@@H](CCCNC(=N)N)C(=O)N[C@H](C(=O)N[C@@H](CCCCN)C(=O)NCc1ccc(C(=N)N)cc1)C(C)C (Ac-LNLLRVK-{NH(4-amidinobenzyl)}) | 0.3 | inactive
3.1 | 6 | CC(=O)N[C@@H](CC(N)=O)C(=O)N[C@@H](CC(C)C)C(=O)N[C@@H](CC(C)C)C(=O)N[C@@H](CC(C)C)C(=O)N[C@@H](CCCNC(=N)N)C(=O)N[C@H](C(=O)N[C@@H](CCCCN)C(=O)NCc1ccc(C(=N)N)cc1)C(C)C (Ac-NLLLRVK-{NH(4-amidinobenzyl)}) | 0.5 | inactive
3 | 1.5 | CC(=O)N[C@@H](C)C(=O)N[C@@H](CC(C)C)C(=O)N[C@@H](CC(C)C)C(=O)N[C@@H](CC(C)C)C(=O)N[C@@H](CCCNC(=N)N)C(=O)N[C@H](C(=O)N[C@@H](CCCCN)C(=O)NCc1ccc(C(=N)N)cc1)C(C)C (Ac-ALLLRVK-{NH(4-amidinobenzyl)}) | 2 | inactive
4 | 2 | CC(=O)N[C@@H](CC(C)C)C(=O)N[C@@H](CC(C)C)C(=O)N[C@@H](CC(C)C)C(=O)N[C@@H](CO)C(=O)N[C@@H](CCCNC(=N)N)C(=O)N[C@H](C(=O)N[C@@H](CCCCN)C(=O)NCc1ccc(C(=N)N)cc1)C(C)C (Ac-LLLSRVK-{NH(4-amidinobenzyl)}) | 2 | inactive
15 | 36 | CC(=O)N[C@@H](CC(C)C)C(=O)N[C@@H](CC(C)C)C(=O)N[C@@H](CO)C(=O)N[C@@H](CC(C)C)C(=O)N[C@@H](CCCNC(=N)N)C(=O)N[C@H](C(=O)N[C@@H](CCCCN)C(=O)NCc1ccc(C(=N)N)cc1)C(C)C (Ac-LLSLRVK-{NH(4-amidinobenzyl)}) | 0.4 | inactive
13 | 18 | CC(=O)N[C@@H](CC(C)C)C(=O)N[C@@H](CC(C)C)C(=O)N[C@@H](CC(N)=O)C(=O)N[C@@H](CC(C)C)C(=O)N[C@@H](CCCNC(=N)N)C(=O)N[C@H](C(=O)N[C@@H](CCCCN)C(=O)NCc1ccc(C(=N)N)cc1)C(C)C (Ac-LLNLRVK-{NH(4-amidinobenzyl)}) | 0.7 | inactive
